Data as given in PMC5946624 (Dose-Response, 2018).
Where two headings read alike, the source gives them in different places. Marks after values point to notes of the source that are not given here. Each block holds one compound with its values, some of them ahead of it.

What was measured:
CYP2E1 [1] = target: T1, CYP2E1 (Homo sapiens, UniProt P05181); experiment: Extended CYP2E1-pNP inhibition profiling; format: biochemical; settings: additive up to 50 µmol/L
Target sequence in this assay (P05181 whole entry): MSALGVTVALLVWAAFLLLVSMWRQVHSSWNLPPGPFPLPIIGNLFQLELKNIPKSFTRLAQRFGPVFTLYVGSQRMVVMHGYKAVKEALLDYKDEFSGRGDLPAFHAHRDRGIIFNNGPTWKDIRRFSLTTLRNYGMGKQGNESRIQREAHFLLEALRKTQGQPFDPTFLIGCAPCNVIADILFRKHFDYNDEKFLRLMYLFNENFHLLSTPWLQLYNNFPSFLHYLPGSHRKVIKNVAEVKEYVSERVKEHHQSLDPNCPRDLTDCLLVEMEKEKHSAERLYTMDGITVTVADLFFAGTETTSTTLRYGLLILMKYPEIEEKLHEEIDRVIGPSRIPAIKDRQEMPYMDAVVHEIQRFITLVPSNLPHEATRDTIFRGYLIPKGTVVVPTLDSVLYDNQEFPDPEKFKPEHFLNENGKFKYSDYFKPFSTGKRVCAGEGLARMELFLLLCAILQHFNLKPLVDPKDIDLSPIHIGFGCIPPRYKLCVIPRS
Target sequence in this assay (P16435 2-677 partner): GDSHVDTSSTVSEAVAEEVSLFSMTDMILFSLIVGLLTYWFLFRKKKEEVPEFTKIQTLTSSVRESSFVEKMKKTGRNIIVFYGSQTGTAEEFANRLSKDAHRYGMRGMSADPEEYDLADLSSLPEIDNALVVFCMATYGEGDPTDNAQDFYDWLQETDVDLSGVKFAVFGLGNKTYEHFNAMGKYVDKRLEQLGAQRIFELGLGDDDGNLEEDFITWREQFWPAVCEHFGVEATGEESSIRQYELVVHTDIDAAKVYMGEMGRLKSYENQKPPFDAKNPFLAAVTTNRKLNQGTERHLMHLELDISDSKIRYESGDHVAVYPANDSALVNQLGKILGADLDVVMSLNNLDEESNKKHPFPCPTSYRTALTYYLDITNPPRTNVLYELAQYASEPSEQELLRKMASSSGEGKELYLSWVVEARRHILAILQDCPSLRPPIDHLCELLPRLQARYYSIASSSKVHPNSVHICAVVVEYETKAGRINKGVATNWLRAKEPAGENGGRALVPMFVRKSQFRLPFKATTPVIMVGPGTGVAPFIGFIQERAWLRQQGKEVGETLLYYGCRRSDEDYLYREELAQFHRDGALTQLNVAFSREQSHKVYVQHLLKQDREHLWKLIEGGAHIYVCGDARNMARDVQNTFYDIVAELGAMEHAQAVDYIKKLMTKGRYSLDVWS
Target sequence in this assay (P00167 2-134 partner): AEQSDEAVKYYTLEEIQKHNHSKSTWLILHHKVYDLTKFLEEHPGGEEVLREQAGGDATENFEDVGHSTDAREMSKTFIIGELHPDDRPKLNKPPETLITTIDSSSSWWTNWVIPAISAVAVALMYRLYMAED

Escherichia coli DH5α [2] = experiment: Growth of E coli DH5α transformed with pBTR1; format: cell-based; settings: 4 hours, control = 100
E coli DH5α = experiment: Growth; format: cell-based, Escherichia coli
B megaterium MTCC 428 = experiment: Growth; format: cell-based, Bacillus megaterium
Escherichia coli DH5α [3] = settings: 6 hours, control = 100
CYP2E1 [4] = target: T1, CYP2E1; experiment: CYP2E1 baculosome pNP hydroxylation; format: biochemical; settings: for Effect on pNC formation: earlier time (10 minutes)
Target sequence in this assay (P05181 whole entry): as the sequence (P05181 whole entry) above

CYP2E1 [5] = target: T1, CYP2E1; experiment: Simulation of hydroxylating activities of CYP2E1 with DROS; format: biochemical; settings: after 10 minutes; for Concentration of hydroxylated product, Control, Cyt b 5 + pNP: Cyt b5, without CYP2E1; for Concentration of hydroxylated product, CYP2E1, pNP: pNP 25 µmol/L, with CYP2E1; for Concentration of hydroxylated product, CYP2E1, Cyt b 5 + pNP: with CYP2E1 and Cyt b5; for Concentration of hydroxylated product, Control, pNP: without CYP2E1
How it was run: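 Reconstituted hydroxylation with diffusible oxygen species used initial pNP 25 µmol/L, DLPC 20 µmol/L and CYP2E1 100 nmol/L (omitted in controls). When present: NADPH 200 µmol/L, CPR 200 nmol/L, Cyt b5 200 nmol/L, H2O2 32 µmol/L, or KO2 ≤16 µmol/L. KO2 was added from a DMSO/15-crown ether substock, giving ~1% DMSO/crown ether in the reaction. Hydroxylated product (nmol/L) was measured after 10 min.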
Target sequence in this assay (P05181 whole entry): as above
Target sequence in this assay (P16435 2-677 partner): as the sequence (P16435 2-677 partner) above
Target sequence in this assay (P00167 2-134 partner): as the sequence (P00167 2-134 partner) above

CYP2E1 [6] = settings: enzyme taken at 0.1 µmol/L; cited from earlier work

Compound: Cn1c(=O)[nH]c(=O)c2[nH]cnc21 [3-Methylxanthine (MetXan), 3-Methylxanthine]
Effect on pNP reactions (CYP2E1 [1]): did not significantly perturb/inhibit

Compound: Nc1nc[nH]n1 [Amitrol, amitrol]
Relative growth density (Escherichia coli DH5α [2]; amitrol 10^−3 M, + IPTG): 60 (9)
Relative growth density (Escherichia coli DH5α [2]; amitrol 10^−3 M, − IPTG): 94 (4)
Relative growth density (Escherichia coli DH5α [2]; amitrol 10^−6 M, + IPTG): 70 (6)
Relative growth density (Escherichia coli DH5α [2]; amitrol 10^−6 M, − IPTG): 103 (10)
Relative growth density (Escherichia coli DH5α [2]; amitrol 10^−9 M, + IPTG): 63 (5)
Relative growth density (Escherichia coli DH5α [2]; amitrol 10^−9 M, − IPTG): 103 (3)
Relative growth density (Escherichia coli DH5α [2]; amitrol 10^−12 M, + IPTG): 51 (4)
Relative growth density (Escherichia coli DH5α [2]; amitrol 10^−12 M, − IPTG): 50 (2)

Compound: [N-]=[N+]=[N-] [Azide, azide]
Effect on growth (E coli DH5α; azide at mmol/L ranges, compared with B megaterium): much less harsh
Effect on growth (E coli DH5α; nmol/L concentration of azide): inhibitory
Effect on growth (E coli DH5α; µmol/L concentration of azide): no inhibition whatsoever
Effect on growth (B megaterium MTCC 428; azide 10^−6 to 10^−12 M): did not impact
Effect on growth (B megaterium MTCC 428; azide at mmol/L ranges): very effective in curbing the growth
Relative growth density (Escherichia coli DH5α [3]; azide 10^−3 M, + IPTG): 24 (3)
Relative growth density (Escherichia coli DH5α [3]; azide 10^−3 M, − IPTG): 12 (5)
Relative growth density (Escherichia coli DH5α [3]; azide 10^−6 M, + IPTG): 79 (5)
Relative growth density (Escherichia coli DH5α [3]; azide 10^−6 M, − IPTG): 97 (7)
Relative growth density (Escherichia coli DH5α [3]; azide 10^−9 M, + IPTG): 29 (6)
Relative growth density (Escherichia coli DH5α [3]; azide 10^−9 M, − IPTG): 41 (6)
Relative growth density (Escherichia coli DH5α [3]; azide 10^−12 M, + IPTG): 32 (3)
Relative growth density (Escherichia coli DH5α [3]; azide 10^−12 M, − IPTG): 107 (8)

Ki (CYP2E1 [4]; Ki Competitive, Cheng-Prusoff from IC50, KM 14 µmol/L): 8.7 µM
Ki (CYP2E1 [4]; Ki Noncompetitive, calculated from IC50 (website)): 71 µM
Ki Uncompetitive (CYP2E1 [4]; calculated from IC50 (website)): 62.3 µmol/L
Inhibition at 10 nmol/L compared to 1 µmol/L (CYP2E1 [4]; initial sampling time): greater extent of inhibition
Compound: CCc1oc2ccccc2c1C(=O)c1ccc(O)cc1 [Bzr, benzarone]

Compound: N[C@@H](Cc1cc(I)c(O)c(I)c1)C(=O)O [DIT, diiodotyrosine]
Effect on pNC formation (CYP2E1 [4]; 10 nmol/L additive): enhanced reactions
Effect on pNC formation (CYP2E1 [4]; high/higher additive concentrations): inhibited pNC formation

Compound: OO [H2O2]
Concentration of hydroxylated product, Control, Cyt b 5 + pNP (CYP2E1 [5]): Nil
Concentration of hydroxylated product, CYP2E1, pNP (CYP2E1 [5]): <10 nmol/L
Concentration of hydroxylated product, CYP2E1, Cyt b 5 + pNP (CYP2E1 [5]): ∼74 nmol/L
Concentration of hydroxylated product, Control, pNP (CYP2E1 [5]): Nil

Ki Uncompetitive (CYP2E1 [4]; calculated from IC50 (website)): 100.9 µmol/L
Ki (CYP2E1 [4]; read-out: Ki Competitive, Cheng-Prusoff from IC50, KM 14 µmol/L): 14.1 µM
Ki (CYP2E1 [4]; read-out: Ki Noncompetitive, calculated from IC50 (website)): 115 µM
Compound: CCc1oc2ccccc2c1C(=O)c1ccc(OC)cc1 [MeOBzr, methoxybenzarone]

Concentration of hydroxylated product, Control, Cyt b 5 + pNP (CYP2E1 [5]): ∼70^b nmol/L
Concentration of hydroxylated product, CYP2E1, pNP (CYP2E1 [5]): ∼104^b nmol/L
Concentration of hydroxylated product, CYP2E1, Cyt b 5 + pNP (CYP2E1 [5]): ∼499^b nmol/L
Concentration of hydroxylated product, Control, pNP (CYP2E1 [5]): ∼88^b nmol/L
Compound: [O]O [O2 ^˙−]

Compound: c1ccc2[nH]ncc2c1 [indazole]
Kd (CYP2E1 [6]): 5 nM

Km (CYP2E1 [4]; read-out: 2E1-pNP KM, substrate constant used for Cheng-Prusoff): 14 µM
Compound: O=[N+]([O-])c1ccc(O)cc1 [pNP, para-nitrophenol]
